Experimental findings from ChEMBL document CHEMBL1135727, “Selective antagonists at group I metabotropic glutamate receptors: synthesis and molecular pharmacology of 4-aryl-3-isoxazolol amino acids” (J Med Chem, 2002) are described below.

Structures are written as SMILES.

Test [1] has as its target Metabotropic glutamate receptor 2 (Rattus norvegicus, UniProt P31421). Nature of the test: The compound was tested for the receptor binding affinity at Metabotropic glutamate receptor 2 using established second messenger assay systems. A digest of the protocol:
(§1)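 Receptors were expressed in CHO cells: mGluR1α, mGluR2, mGluR4a and mGluR5a. Functional read-outs were PI hydrolysis (1.8 × 10^6 cells seeded 2 days before) or cyclic AMP formation (1.0 × 10^6 cells seeded 2 days before). Agonist and antagonist activity was tested at 1 mM unless stated otherwise. Ki was derived from IC50 via the Cheng–Prusoff equation.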

The species entered for test [2] is Rattus norvegicus. Briefly: Electropharmacology measured as antagonist effects in the rat cortical wedge model. The format is functional.
The target of test [3] is Metabotropic glutamate receptor 5 (Rattus norvegicus, UniProt P31424). Nature of the test: The compound was tested for the receptor binding affinity at Metabotropic glutamate receptor 5 using established second messenger assay systems. A digest of the protocol:
as §1

The target of test [4] is T1, Glutamate receptor ionotropic, AMPA (Rattus norvegicus, UniProt P19490+P19491+P19492+P19493). Briefly: Concentration which causes 50% reduction in receptor binding affinity against Ionotropic glutamate receptor AMPA using [3H]AMPA. The class given is protein-complex assay.
Test [5] addresses Glutamate NMDA receptor. Briefly: Concentration which causes 50% reduction in receptor binding affinity against N-methyl-D-aspartate glutamate receptor (NMDA) using [3H]CPP. The class given is protein-complex assay.
For test [6], the target named is Metabotropic glutamate receptor 4 (Rattus norvegicus, UniProt P31423). Briefly: The compound was tested for the receptor binding affinity at Metabotropic glutamate receptor 4 using established second messenger assay systems. A digest of the protocol:
as §1

The target in test [7] is Metabotropic glutamate receptor 1 (Rattus norvegicus, UniProt P23385). Briefly: The compound was tested for the receptor binding affinity at Metabotropic glutamate receptor 1 using established second messenger assay systems. In outline:
as §1

Test [8] concerns the target Glutamate receptor ionotropic, kainate 1 (Rattus norvegicus, UniProt P22756). Nature of the test: Concentration which causes 50% reduction in receptor binding affinity against Ionotropic glutamate receptor ionotropic kainate using [3H]-kainic acid.
The species entered for test [9] is Rattus norvegicus. Nature of the test: Electropharmacology measured as agonist effects in the rat cortical wedge model. The class given is functional.
The target of test [10] is T1, Glutamate receptor ionotropic, AMPA. Nature of the test: Concentration which causes 50% reduction in receptor binding affinity against Ionotropic glutamate receptor AMPA using [3H]AMPA.

Chain of Metabotropic glutamate receptor 4 (P31423 whole entry): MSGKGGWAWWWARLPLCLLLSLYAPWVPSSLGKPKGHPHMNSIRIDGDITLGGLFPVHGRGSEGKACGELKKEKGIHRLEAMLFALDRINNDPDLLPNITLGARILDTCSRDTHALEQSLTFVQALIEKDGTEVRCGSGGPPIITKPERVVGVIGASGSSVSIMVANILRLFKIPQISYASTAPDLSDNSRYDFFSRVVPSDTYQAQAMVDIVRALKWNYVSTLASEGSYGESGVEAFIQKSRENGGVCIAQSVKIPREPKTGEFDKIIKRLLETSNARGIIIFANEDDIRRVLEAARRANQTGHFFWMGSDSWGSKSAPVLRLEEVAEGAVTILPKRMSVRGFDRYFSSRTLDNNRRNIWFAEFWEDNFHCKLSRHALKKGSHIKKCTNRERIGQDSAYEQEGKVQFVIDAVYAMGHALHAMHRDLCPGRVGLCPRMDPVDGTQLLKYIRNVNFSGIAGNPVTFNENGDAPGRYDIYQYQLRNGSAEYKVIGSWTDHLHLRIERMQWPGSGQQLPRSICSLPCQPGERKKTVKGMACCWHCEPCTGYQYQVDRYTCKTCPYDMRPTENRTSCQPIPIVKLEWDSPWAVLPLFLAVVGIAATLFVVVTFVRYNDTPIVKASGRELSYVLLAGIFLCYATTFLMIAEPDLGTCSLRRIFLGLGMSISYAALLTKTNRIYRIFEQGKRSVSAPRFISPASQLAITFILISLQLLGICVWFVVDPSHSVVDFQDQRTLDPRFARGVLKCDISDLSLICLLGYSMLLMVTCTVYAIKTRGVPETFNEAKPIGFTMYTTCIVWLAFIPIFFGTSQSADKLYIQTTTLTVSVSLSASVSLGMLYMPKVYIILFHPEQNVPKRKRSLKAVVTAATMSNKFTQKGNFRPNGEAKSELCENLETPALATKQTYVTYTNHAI
Chain of Metabotropic glutamate receptor 2 (P31421 whole entry): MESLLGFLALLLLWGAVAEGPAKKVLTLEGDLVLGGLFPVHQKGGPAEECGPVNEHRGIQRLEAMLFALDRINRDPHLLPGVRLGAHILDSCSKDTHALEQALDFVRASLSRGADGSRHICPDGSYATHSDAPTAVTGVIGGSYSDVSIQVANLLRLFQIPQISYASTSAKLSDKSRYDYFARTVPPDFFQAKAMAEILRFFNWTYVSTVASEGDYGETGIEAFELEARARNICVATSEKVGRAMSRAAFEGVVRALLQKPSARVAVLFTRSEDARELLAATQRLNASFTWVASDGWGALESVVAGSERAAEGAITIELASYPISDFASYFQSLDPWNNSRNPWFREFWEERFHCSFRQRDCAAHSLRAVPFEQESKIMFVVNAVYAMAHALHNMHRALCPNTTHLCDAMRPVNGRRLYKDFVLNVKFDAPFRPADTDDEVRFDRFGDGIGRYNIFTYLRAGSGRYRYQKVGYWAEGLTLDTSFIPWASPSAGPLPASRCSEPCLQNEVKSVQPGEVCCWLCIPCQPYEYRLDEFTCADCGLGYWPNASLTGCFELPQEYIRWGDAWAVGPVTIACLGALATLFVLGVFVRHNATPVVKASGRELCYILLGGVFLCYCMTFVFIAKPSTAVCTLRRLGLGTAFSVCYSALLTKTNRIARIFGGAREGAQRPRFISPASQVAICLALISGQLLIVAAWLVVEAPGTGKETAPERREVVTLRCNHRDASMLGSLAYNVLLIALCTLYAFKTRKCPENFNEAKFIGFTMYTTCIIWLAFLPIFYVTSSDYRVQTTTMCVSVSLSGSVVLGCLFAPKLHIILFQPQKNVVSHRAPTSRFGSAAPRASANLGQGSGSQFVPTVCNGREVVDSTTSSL
Chain of Metabotropic glutamate receptor 1 (P23385 whole entry): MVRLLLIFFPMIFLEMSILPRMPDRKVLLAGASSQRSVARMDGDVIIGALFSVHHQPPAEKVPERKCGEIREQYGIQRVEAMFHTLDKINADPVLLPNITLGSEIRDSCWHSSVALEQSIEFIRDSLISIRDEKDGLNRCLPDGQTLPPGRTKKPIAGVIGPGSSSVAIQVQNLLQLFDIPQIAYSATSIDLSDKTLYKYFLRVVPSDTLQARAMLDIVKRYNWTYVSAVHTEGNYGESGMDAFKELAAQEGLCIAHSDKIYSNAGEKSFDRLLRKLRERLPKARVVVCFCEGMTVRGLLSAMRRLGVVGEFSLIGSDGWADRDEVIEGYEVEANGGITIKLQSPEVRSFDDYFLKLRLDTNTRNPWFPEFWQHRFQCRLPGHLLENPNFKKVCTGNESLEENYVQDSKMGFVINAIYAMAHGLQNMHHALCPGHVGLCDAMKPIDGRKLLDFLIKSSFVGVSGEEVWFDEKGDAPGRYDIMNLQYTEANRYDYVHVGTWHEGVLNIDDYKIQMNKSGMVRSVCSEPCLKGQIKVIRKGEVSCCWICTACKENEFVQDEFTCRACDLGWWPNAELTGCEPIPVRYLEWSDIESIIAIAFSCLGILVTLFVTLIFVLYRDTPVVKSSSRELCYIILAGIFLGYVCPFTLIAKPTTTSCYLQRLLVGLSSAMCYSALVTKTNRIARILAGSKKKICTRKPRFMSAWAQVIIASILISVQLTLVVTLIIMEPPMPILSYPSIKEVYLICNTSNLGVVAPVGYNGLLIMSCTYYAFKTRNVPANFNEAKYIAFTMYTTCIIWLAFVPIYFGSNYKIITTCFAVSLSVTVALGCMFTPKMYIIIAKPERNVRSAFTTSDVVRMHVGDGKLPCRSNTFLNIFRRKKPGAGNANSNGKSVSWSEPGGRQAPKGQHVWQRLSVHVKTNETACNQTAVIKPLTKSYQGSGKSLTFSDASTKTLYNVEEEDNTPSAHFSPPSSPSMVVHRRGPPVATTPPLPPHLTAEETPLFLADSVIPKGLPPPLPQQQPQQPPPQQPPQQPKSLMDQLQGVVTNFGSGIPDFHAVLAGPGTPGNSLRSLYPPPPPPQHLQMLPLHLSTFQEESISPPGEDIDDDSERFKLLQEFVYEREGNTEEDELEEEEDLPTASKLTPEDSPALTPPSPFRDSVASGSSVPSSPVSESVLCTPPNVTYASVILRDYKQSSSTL
Chain of Glutamate receptor ionotropic, kainate 1 (P22756 whole entry): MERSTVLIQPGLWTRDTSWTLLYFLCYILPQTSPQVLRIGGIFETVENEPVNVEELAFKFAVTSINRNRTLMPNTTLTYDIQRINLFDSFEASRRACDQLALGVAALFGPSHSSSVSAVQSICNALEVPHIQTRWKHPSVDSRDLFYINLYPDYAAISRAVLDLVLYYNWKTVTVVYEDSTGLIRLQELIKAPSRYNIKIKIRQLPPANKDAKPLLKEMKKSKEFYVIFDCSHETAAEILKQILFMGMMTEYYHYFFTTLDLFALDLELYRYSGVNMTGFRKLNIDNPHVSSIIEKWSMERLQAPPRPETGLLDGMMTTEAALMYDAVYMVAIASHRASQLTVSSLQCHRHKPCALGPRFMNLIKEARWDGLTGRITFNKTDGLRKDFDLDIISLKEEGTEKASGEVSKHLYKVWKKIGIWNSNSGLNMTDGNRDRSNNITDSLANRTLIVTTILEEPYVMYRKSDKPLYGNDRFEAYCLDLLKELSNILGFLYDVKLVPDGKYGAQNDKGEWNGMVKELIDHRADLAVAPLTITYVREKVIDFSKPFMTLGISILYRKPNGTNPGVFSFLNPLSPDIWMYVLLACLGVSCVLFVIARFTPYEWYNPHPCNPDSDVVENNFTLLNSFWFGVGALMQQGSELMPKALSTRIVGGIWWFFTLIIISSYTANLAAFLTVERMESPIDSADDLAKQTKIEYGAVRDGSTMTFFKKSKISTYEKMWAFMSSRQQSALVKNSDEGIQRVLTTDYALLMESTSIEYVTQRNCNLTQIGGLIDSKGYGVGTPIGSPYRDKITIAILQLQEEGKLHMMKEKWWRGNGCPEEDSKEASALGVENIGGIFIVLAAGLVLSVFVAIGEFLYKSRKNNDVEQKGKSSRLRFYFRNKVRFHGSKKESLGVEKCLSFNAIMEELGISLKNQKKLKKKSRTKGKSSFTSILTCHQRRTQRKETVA

Take `N[C@@H](Cc1onc(O)c1-c1ccc2ccccc2c1)C(=O)O`: the Ki (commonly a measure of affinity in units of concentration, obtained from inhibition or displacement) in [1] is more than 1000 µM; in [3] it was 53 µM; in test [6], more than 1000 µM; in [7], 249 µM. The IC50 (in general, the concentration at which inhibition is half-maximal) in [2] was 715 µM; in test [4] it was more than 100 µM; in test [5] it was 14 µM; in test [8], more than 100 µM.
As for `N[C@@H](Cc1onc(O)c1-c1ccc(O)cc1)C(=O)O`, the Ki in [1] is more than 1000 µM; in test [3], 65 µM; in test [6], more than 1000 µM; in test [7] it was 71 µM. Further, the IC50 in test [2] was approximately 1000 µM; in test [4], more than 100 µM; in test [5] it was 20 µM; in test [8], more than 100 µM.
For `N[C@@H](Cc1onc(O)c1-c1ccccc1O)C(=O)O`, the inhibition constant Ki is more than 1000 µM in test [1], 45 µM in test [3], more than 1000 µM in [6] and 125 µM in [7]. Further, the IC50 in [4], in [5] and in [8] was more than 100 µM throughout. Besides, in [9], the concentration giving a half-maximal response (EC50) (usually the concentration that produces a half-maximal response) is more than 1000 µM.
On to `N[C@@H](Cc1onc(O)c1-c1ccccc1)C(=O)O`, for which the Ki in [1] is more than 1000 µM; in test [6], more than 1000 µM; in test [7] it was 160 µM. For the same compound, the IC50 in test [4], in test [5] and in test [8] was more than 100 µM throughout. For the same compound, in [9], the EC50 was determined as 590 µM.
As for `N[C@@H](Cc1o[nH]c(=O)c1CCc1ccccc1)C(=O)O`, the inhibition constant (Ki) is more than 1000 µM in test [1], 70 µM in test [3], more than 1000 µM in test [6] and 92 µM in test [7]. The IC50 in test [2] is more than 1000 µM; in [4], more than 100 µM; in test [5], more than 100 µM; in test [8] it was more than 100 µM.
On to `N[C@@H](Cc1o[nH]c(=O)c1-c1cccc2ccccc12)C(=O)O`, for which the Ki in test [1] was more than 1000 µM; in test [3] it was 62 µM; in [6], more than 1000 µM; in [7], 119 µM. The IC50 was approximately 1000 µM in test [2], more than 100 µM in test [5], more than 100 µM in test [10] and more than 100 µM in [8].
`N[C@@H](Cc1o[nH]c(=O)c1-c1ccccn1)C(=O)O`: the Ki is more than 1000 µM in test [1], 224 µM in test [3], more than 1000 µM in [6] and 396 µM in [7]. Also, the results for the IC50 in [4], in test [5] and in [8] were 1.3 µM, more than 100 µM and more than 100 µM, respectively. In addition, the EC50 in test [9] turned out to be 23 µM.
As for `N[C@@H](Cc1onc(O)c1-c1cccc(O)c1)C(=O)O`, the Ki in [1] was more than 1000 µM; in test [6], more than 1000 µM; in test [7], 226 µM. For the same compound, the IC50 in [4] is 62 µM; in test [5], 42 µM; in test [8] it was more than 100 µM. This compound registered an EC50 in [9] of 990 µM.
As to `N[C@@H](Cc1cc(=O)[nH]o1)C(=O)O`, the Ki is more than 1000 µM in test [1], 490 µM in [3], more than 1000 µM in test [6] and 250 µM in test [7]. The IC50 in [5] and in test [8] was more than 100 µM each time.
